# Laboratory results published in PubChem BioAssay AID743238 (Broad Institute, 2013).
# Values joined by “and” are separate entries in the source; they are usually repeats but may differ in a detail not shown here. Equal entries are not always repeated. In all, about 360,000 compounds went through this assay and about 200 (0.056%) were called active. The sample holds actives, similar compounds and a random draw of the others, so the mix is not that of the screen. Values without a mark were called inactive.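 How the source made its calls: active means mean normalized replicate activation at least 10% and every replicate at or above 10%; inconclusive means only one of the two criteria met; inactive means mean below 10% and not all replicates reach 10%.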
# Assay: activators of inactive X chromosome reactivation, primary screen, imaging, XiGFP fibroblasts, GFP high-content imaging, set 2 (AID 743238);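 further: 0% = median of on-plate neutral control wells and 100% = ellipticine 6 µM median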
# Settings: XiGFP mouse fibroblasts, % GFP-positive cells imaging, 3 d; at 7.58 µM; stronger effect = higher value; cells co-treated with 5-aza-dC sensitizer; scaled so ellipticine positive control = 100%
# Procedure, shortened: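 System: 68-5-11 XiGFP fibroblast line; Timing: 3 days compound exposure; Compound dosing: one concentration, pinned; Benchmarks: positive control ellipticine, 6 µM final; Buffer or medium: DMEM containing 5-aza-dC.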
row,SMILES,activation
1,C[C@H]1CN([C@@H](C)CO)C(=O)c2cc(-c3ccccc3)cnc2O[C@H]1CN(C)C(=O)C1CCOCC1,-0.251%
2,C[C@H](CO)N1C[C@H](C)[C@H](CN(C)Cc2ccncc2)Oc2ccc(NS(=O)(=O)c3cn(C)cn3)cc2C1=O,-0.119%
3,O=C(C[C@H]1C=C[C@@H](NC(=O)CC2CC2)[C@H](CO)O1)NCc1ccc(-c2ccccc2)cc1,0.158%
4,O=C([C@@H]1[C@@H](CO)[C@@H]2Cn3c(ccc(C4=CCCC4)c3=O)[C@H]1N2C(=O)c1ccncc1)N1CCCCC1,0.116%
5,CCN(CC)c1ccc([N+](=O)[O-])cc1C(=O)O,-0.147%
6,C[C@@H]1CCCCO[C@H](CN(C)Cc2ccc3c(c2)OCO3)[C@H](C)CN([C@@H](C)CO)C(=O)c2cc(NS(=O)(=O)c3cccs3)ccc2O1,-0.019%
7,CC(C)NC(=O)N1[C@H](CO)[C@@H]2c3ccccc3N(C(=O)Nc3cccc(Cl)c3)C[C@@H]21,0.198%
8,C[C@@H](NC(=O)[C@H]1[C@H](CO)[C@H]2Cn3c(cccc3=O)[C@@H]1N2Cc1cccnc1)c1ccccc1,0.133%
9,CCC(=O)N1CC(=O)N2[C@@H](CO)[C@@H](c3ccc(C#CC4CCCC4)cc3)[C@@H]2C1,-0.0225%
10,O=C(NCCc1c[nH]c2ccccc12)c1cc2ccccc2oc1=O,-0.0325%
11,CCCC#Cc1ccc([C@H]2[C@H]3CN(C(=O)Nc4cc(F)ccc4F)CC(=O)N3[C@H]2CO)cc1,0.26%
12,C[C@H]1CN([C@@H](C)CO)C(=O)c2ccccc2-c2ccccc2CO[C@H]1CN(C)Cc1ccc(-c2ccccc2)cc1,0.132%
13,C/C=C/c1ccccc1[C@H]1[C@@H](C#N)N(c2nc(CC)cs2)[C@@H]1CO,-0.0085%
14,CC(=O)N(C)C[C@H]1Oc2ncc(C#Cc3ccc(F)cc3)cc2C(=O)N([C@H](C)CO)C[C@@H]1C,-1.15%
15,COc1ccc(NC(=O)N(C)C[C@@H]2OCCCC[C@H](C)Oc3ccc(NS(=O)(=O)c4c(C)noc4C)cc3C(=O)N([C@@H](C)CO)C[C@@H]2C)cc1,0.115%
16,COc1ccc2c3c([nH]c2c1)[C@@H](CO)N(C(=O)c1ccccc1)CC31CCN(C(=O)Nc2cccc(F)c2)CC1,0.295%
17,CNC(=O)C[C@H]1CC[C@@H]2[C@H](COc3ccc(NC(=O)Nc4cccc(F)c4)cc3C(=O)N2C)O1,0.022%
18,C[C@@H]1CCCCO[C@H](CN(C)S(C)(=O)=O)[C@@H](C)CN([C@@H](C)CO)C(=O)c2cc(NC(=O)CCC(F)(F)F)ccc2O1,0.0715%
19,O=C(Nc1ccccc1F)N[C@@H]1CC[C@H](CCNC(=O)C2CC2)O[C@@H]1CO,0.587%
20,O=C(Nc1ccc(F)cc1)N1CC(=O)N2[C@H](CO)[C@H](c3ccc(C#Cc4ccccc4)cc3)[C@H]2C1,0.018%
21,N#C/C(=C/c1ccc(N2CCCCC2)o1)C(=O)NCCc1c[nH]c2ccccc12,119% (active)

row,SMILES,activation
1,CC=Cc1ccc2n(c1=O)C[C@@H]1[C@@H](CO)[C@H](C(=O)NC3CCCC3)[C@H]2N1C(=O)c1cnccn1 (mixture of isomers),0.002%
2,C#Cc1cc(N2CCN(C(=O)c3ccoc3)CC2)n2nc(-c3cccc(Cl)c3)cc2n1,34% (active)
3,Cc1ccc(S(=O)(=O)Nc2ccc3c(c2)C(=O)N(C)[C@@H]2CC[C@@H](CC(=O)O)O[C@H]2CO3)cc1,0.151%
4,COc1ccc2c3c(n(C)c2c1)[C@H](CO)NCC31CN(S(=O)(=O)c2cccc(C)c2)C1,0.887%
5,COC(=O)C[C@H]1CC[C@@H](NC(=O)c2ccccc2)[C@@H](CO)O1,-0.033%
6,O=S(=O)(NC1CC1)c1ccc2c3c(cccc13)CC2,0.001%
7,O=C(C[C@@H]1CC[C@@H](NC(=O)C2CCOCC2)[C@H](CO)O1)NCC1CC1,-0.115%
8,CN1C(=O)c2cc(NC(=O)c3cccc(F)c3)ccc2OC[C@@H]2O[C@@H](CC(=O)NCC3CCCCC3)CC[C@H]21,-0.045% and -0.023%
9,C[C@H](O)C#Cc1ccc2c(c1)O[C@@H](CN(C)Cc1cccnc1)[C@H](C)CN([C@H](C)CO)S2(=O)=O,0.253%
10,O=C(Nc1cc(F)ccc1F)N[C@H]1CC[C@H](CCn2cc(C3CCCC3)nn2)O[C@@H]1CO,0.418%
11,O=C(c1cccc(F)c1)N1CC[C@@H]2[C@H](CO)Nc3ccc(C#Cc4ccccc4)cc3[C@@H]21,0.0425%
12,O=C(C[C@@H]1C=C[C@H](NC(=O)Nc2ccccc2F)[C@H](CO)O1)NCc1ccc(F)cc1,0.215%
13,N#C[C@@H]1[C@H](c2ccccc2-c2cccc(F)c2)[C@@H](CO)N1C(=O)C1CCCC1,0.007%
14,C[C@@H]1CN([C@H](C)CO)C(=O)c2cccc(NS(C)(=O)=O)c2O[C@@H]1CN(C)S(=O)(=O)c1cccs1,-1.35%
15,COc1ccc(S(=O)(=O)Nc2ccc3c(c2)CC(=O)N([C@@H](C)CO)C[C@@H](C)[C@H](CN(C)S(=O)(=O)c2ccccc2)O3)cc1,0.178%
16,COc1ccc2c3c(n(C)c2c1)[C@@H](CO)N(Cc1ccccc1F)CC31CCN(C(=O)C2CCOCC2)CC1,-0.019%
17,CCC(=O)Nc1ccc2c(c1)C(=O)N(C)C[C@H](OC)[C@H](C)CN(C(=O)c1ccccc1F)[C@@H](C)CO2,0.375%
18,O=C(C[C@@H]1C[C@H]2c3cc(NC(=O)Nc4ccccc4F)ccc3O[C@H]2[C@@H](CO)O1)NC1CCCCC1,-0.047%
19,C[C@@H]1CCCCO[C@H](CN(C)C(=O)CCCN(C)C)[C@H](C)CN([C@@H](C)CO)C(=O)c2cc(NS(=O)(=O)c3ccc(Cl)cc3)ccc2O1,0.114%
20,COc1ccc(NC(=O)N(C)C[C@H]2Oc3c(NC(=O)Nc4cccc5ccccc45)cccc3C(=O)N([C@@H](C)CO)C[C@H]2C)cc1,-0.612%
21,O=C(C[C@@H]1C[C@H]2c3cc(NC(=O)NC4CCCC4)ccc3O[C@H]2[C@H](CO)O1)NCc1cc(F)ccc1F,0.0125%

row,SMILES,activation
1,COc1cccc(-c2ccc([C@@H]3[C@H]4CN(C(=O)c5cccnc5)CC(=O)N4[C@H]3CO)cc2)c1,0.076%
2,CC(C)CC#Cc1cnc2c(c1)C(=O)N([C@H](C)CO)C[C@H](C)[C@H](CN(C)CC1CCOCC1)O2,0.516%
3,OC[C@H]1[C@@H](c2ccc(C#Cc3ccccc3F)cc2)[C@H]2CN(CC3CCOCC3)CCCCN21,-0.0285%
4,C[C@@H]1CN([C@@H](C)CO)C(=O)c2cc(NC(=O)Nc3cccc4ccccc34)ccc2O[C@@H](C)CCCCO[C@@H]1CN(C)S(=O)(=O)c1ccc(Cl)cc1,0.307%
5,CNC[C@@H]1Oc2ccc(NC(=O)C3CCCCC3)cc2C(=O)N([C@@H](C)CO)C[C@H]1C,-1.11%
6,CC[C@@H]1CC=CC[C@H](C)Oc2ccccc2C(=O)N(C)[C@H](Cc2ccccc2)C(=O)N1 (mixture of isomers),0.007%
7,COCCN(C[C@H]1[C@@H](c2ccccc2)[C@H](CO)N1C(=O)C1CCC1)C(C)=O,0.023%
8,COc1ccc2c3c([nH]c2c1)[C@@H](CO)N(Cc1cc(F)ccc1F)CC31CCN(C(=O)C2CCC2)CC1,0.358%
9,O=C(NCc1ccc(F)cc1)[C@@H]1[C@@H](CO)[C@@H]2Cn3c(cccc3=O)[C@@H]2N1C(=O)c1cccnc1,0.173%
10,CCCC#Cc1cnc2c(c1)C(=O)N([C@H](C)CO)C[C@H](C)[C@@H](CN(C)C(=O)c1cccnc1)O2,-0.912%
11,C[C@H]1CN([C@@H](C)CO)C(=O)CCCn2cc(nn2)CO[C@H]1CN(C)C(=O)Nc1ccc(F)cc1,-0.396%
12,CO[C@@H]1CN(C)C(=O)c2cc(NC(=O)c3cccc(F)c3)ccc2OC[C@H](C)N(C)C[C@@H]1C,-0.118%
13,O=C(C[C@@H]1CC[C@H]2[C@@H](COC[C@@H](O)CN2CC2CC2)O1)NCc1ccc(Cl)cc1,0.122%
14,CCCNC(=O)C[C@H]1C[C@@H]2c3cc(NC(=O)COC)ccc3O[C@@H]2[C@@H](CO)O1,-0.017%
15,C[C@@H]1CN([C@@H](C)CO)C(=O)c2cc(NS(=O)(=O)c3ccc(F)cc3)ccc2O[C@@H]1CN(C)C(=O)NC1CCCCC1,0.0955%
16,Cc1noc(C)c1NC(=O)N[C@@H]1C=C[C@@H](CC(=O)Nc2ccccc2)O[C@H]1CO,0.193%
17,Cc1noc(C)c1NC(=O)Nc1ccc2c(c1)C(=O)N([C@H](C)CO)C[C@H](C)[C@H](CN(C)S(=O)(=O)c1cccs1)O2,0.0715%
18,COc1ccc(NC(=O)Nc2ccc3c(c2)C(=O)N([C@@H](C)CO)C[C@@H](C)[C@@H](CN(C)C(=O)CCCN(C)C)OCCCC[C@@H](C)O3)cc1,0.0725%
19,COc1ccc2c3c(n(C)c2c1)[C@H](CO)N(Cc1ccccc1)CC31CCN(C)CC1,0.287%
